Reference: ChEMBL document CHEMBL3792340, “Novel benzylidenephenylpyrrolizinones with pleiotropic activities potentially useful in Alzheimer's disease treatment” (Eur J Med Chem, 2016)

Assays:
[1] = Antioxidant activity assessed as DPPH radical scavenging activity after 30 mins by microplate reader method; type: physicochemical
Summary of the method: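 Compounds diluted from DMSO stock into absolute ethanol, incubated with 100 μM DPPH for 30 min at room temperature in the dark; absorbance at 517 nm. Scavenging % = (Acontrol−Asample)/Acontrol×100 versus vehicle control.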

[2] = Antioxidant activity assessed as nitric oxide radical scavenging activity at 40 uM after 3 hrs by Griess assay; type: physicochemical
Summary of the method: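 Sodium nitroprusside (50 mM stock in phosphate buffer pH 7.4) mixed with test compound and phosphate buffer, incubated 3 h at 37.4 °C. Aliquot diluted with Griess reagent, absorbance read after 20 min at 546 nm. Inhibition = (Acontrol−Atest)/Acontrol×100; triplicate.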

[3] = Metal chelating activity of the compound assessed as formation of copper complex at 50 uM after 10 mins by UV-visible spectroscopy; type: physicochemical
Summary of the method: (§1)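 Compound in methanol (from 50 mM DMSO stock) at 50 μM mixed with equimolar CuCl2 or FeCl2, 10 min at room temperature; spectra scanned 230–600 nm at 298 K. Difference spectra obtained by subtracting the metal-alone spectrum from the mixture spectrum.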

[4] = Metal chelating activity of the compound assessed as formation of iron complex at 50 uM after 10 mins by UV-visible spectroscopy; type: physicochemical; summary of the method: as §1
[5] = biological target: Amyloid-beta precursor protein (Homo sapiens) (UniProt P05067); experiment: Inhibition of Amyloid beta (1 to 42) (unknown origin) self aggregation at 10 uM measured every 5 mins with shake for 15 secs by ThT fluorescence assay relative to control
Sequence of Amyloid-beta precursor protein (Homo sapiens) (P05067 whole entry): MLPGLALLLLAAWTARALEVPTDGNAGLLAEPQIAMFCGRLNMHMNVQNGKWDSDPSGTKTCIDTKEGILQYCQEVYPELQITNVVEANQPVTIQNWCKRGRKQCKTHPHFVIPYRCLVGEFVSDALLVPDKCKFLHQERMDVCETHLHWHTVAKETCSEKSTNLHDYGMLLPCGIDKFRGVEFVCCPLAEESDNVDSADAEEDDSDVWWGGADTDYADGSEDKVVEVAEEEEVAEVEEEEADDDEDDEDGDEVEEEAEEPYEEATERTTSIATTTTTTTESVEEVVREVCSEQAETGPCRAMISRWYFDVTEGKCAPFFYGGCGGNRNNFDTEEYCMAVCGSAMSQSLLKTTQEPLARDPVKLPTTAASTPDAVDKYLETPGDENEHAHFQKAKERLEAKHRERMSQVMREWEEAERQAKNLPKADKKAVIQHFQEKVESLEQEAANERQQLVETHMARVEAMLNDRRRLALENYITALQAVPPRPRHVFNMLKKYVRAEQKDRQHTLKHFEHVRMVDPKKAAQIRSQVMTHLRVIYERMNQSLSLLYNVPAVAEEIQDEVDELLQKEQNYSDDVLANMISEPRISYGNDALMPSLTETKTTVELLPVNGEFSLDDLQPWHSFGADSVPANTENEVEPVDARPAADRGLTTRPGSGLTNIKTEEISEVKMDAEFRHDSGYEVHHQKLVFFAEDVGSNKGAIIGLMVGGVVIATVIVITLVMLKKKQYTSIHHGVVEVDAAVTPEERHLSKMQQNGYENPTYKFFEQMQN
Summary of the method: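 Aβ1-42 (85 μL at 250 μg/mL) with thioflavin T (10 μL at 2 mM) and compound (1 μL of 1 mM) in 100 μL kit buffer; control without compound plus blanks. Fluorescence at 37 °C every 5 min, 15 s shaking between reads, Ex/Em 440/484 nm. Inhibition = 100 − (IFi/IFo×100).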

[6] = Cytotoxicity against human KB cells assessed as inhibition of cell proliferation at 10^-5 M after 72 hrs by MTS assay relative control; type: cell-based
Summary of the method: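 KB nasopharyngeal carcinoma cells in D-MEM with 10% fetal calf serum and antibiotics under 5% CO2; 1000 cells/well, treated 24 h after plating with compounds in DMSO (1% final), exposed 72 h. MTS read at 490 nm; inhibition = (1−OD treated/OD control)×100, triplicate.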

[7] = Half life in 10 mM phosphate buffer at 20 uM at pH 7.4 at 25 degC by UHPLC analysis; type: physicochemical
Summary of the method: (§2)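 20 μM compound (from 10 mM DMSO stock) in 10 mM phosphate buffer pH 7.4, ionic strength 150 mM with KCl, at 25 °C, n=3. Sampled at 6 times over 0 to 5 or 8 h by UHPLC-PDA on a C18 column with water/acetonitrile gradient (0.01% formic acid). Half-life from exponential regression of disappearance versus time.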

[8] = Binding affinity to Cu2+ assessed as dissociation constant after 10 to 60 mins by UV-visible spectra analysis
Summary of the method: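 In methanol–10 mM Tris pH 7.4 (8:2 v/v), compound 0–200 μM incubated with or without CuCl2 50 μM; scans 230–600 nm after 10 and 60 min. Absorbance difference at each compound's specific wavelength gave complex and free-ligand concentrations using the saturation maximum and stoichiometry from Job plots (total 100 μM, varying mole fraction).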

[9] = Binding affinity to Cu2+ assessed as association constant after 10 to 60 mins by UV-visible spectra analysis
Summary of the method: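 Ligand titration in methanol–10 mM Tris pH 7.4 (8:2, v/v): compound 0 to 200 μM incubated with or without CuCl2 (50 μM), room temperature. Scanned 230–600 nm at 10 and 60 min. Difference spectra (mixture minus compound) read at each compound's specific wavelength give bound complex and free ligand, using stoichiometry from Job plots at 100 μM total.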

[10] = Antioxidant activity assessed as FeCl2-induced lipoperoxidation at 40 uM incubated for 2 hrs in dark by ferric thiocyanate method
[11] = Permeability of the compound at 100 uM at pH 7.4 after 4 hrs by PAMPA-BBB assay
[12] = Chemical stability in 10 mM phosphate buffer at 20 uM at pH 7.4 at 25 degC after 5 hrs by UHPLC analysis; type: physicochemical; settings: pH 7.4, 5 h; summary of the method: as §2

Structure (SMILES)	EC50 [1] [µM]	Activity [2] [%]	Activity [3]	Activity [4]	inhibition [5] [%]	inhibition at 72 h, 10 µM [6] [%]	half-life at 20 µM [7] [h]	Kd [8] [µM]	logKa [9]	peroxidation % [10] [%]	log Pe [11]	Stability [12]
O=C1/C(=C/c2ccc(O)c(O)c2)C(c2ccc(O)c(O)c2)n2cccc21 (centres undefined)	9.6	47.1	Active	Active	27	0	6.4	19.9	4.7	47	–	–
COc1ccc(/C=C2/C(=O)c3cccn3C2c2ccc(O)c(OC)c2)cc1O (centres undefined)	> 250	57.7	Not Active	Not Active	15.9	0	–	–	–	58.2	–	–
COc1cc(C2/C(=C\c3ccc(O)c(O)c3)C(=O)c3cccn32)ccc1O (centres undefined)	12	58	Active	Active	26.1	0	6.8	22.1	4.65	50.6	–	–
COc1ccc(/C=C2/C(=O)c3cccn3C2c2ccc(O)c(OC)c2)c(OC)c1 (centres undefined)	> 250	40.3	Not Active	Not Active	6	38	–	–	–	67.5	–	–
COc1cc(/C=C/C(=O)O)ccc1O [FERULATE]	43.2	46.4	–	–	–	–	–	–	–	47	–	–
COc1ccc(/C=C2/C(=O)c3cccn3C2c2ccc(OC)c(O)c2)cc1O (centres undefined)	> 250	53.7	Active	Active	8.4	24	–	–	–	71	–	–
COc1cc(/C=C2/C(=O)c3cccn3C2c2ccccc2)ccc1O (centres undefined)	> 250	51.7	Not Active	–	14.5	24	–	–	–	67.4	–	–
O=c1c(O)c(-c2ccc(O)c(O)c2)oc2cc(O)cc(O)c12 [QUERCETIN]	–	70.7	–	–	–	–	–	–	–	–	–	–
Cn1c(=O)c2[nH]cnc2n(C)c1=O.O [THEOPHYLLINE]	–	–	–	–	–	–	–	–	–	–	< -6	–
O=C1/C(=C/c2ccccc2)C(c2ccccc2)n2cccc21 (centres undefined)	–	34.4	–	–	1.4	41	–	–	–	55.1	–	–
COc1ccc(C2/C(=C\c3ccc(O)c(OC)c3)C(=O)c3cccn32)cc1O (centres undefined)	99.5	55.1	Active	Active	12.8	29	–	–	–	56.4	–	–
COc1cc(/C=C2/C(=O)c3cccn3C2c2ccc(O)c(OC)c2)ccc1O (centres undefined)	101	57	Active	Active	10.4	0	–	–	–	48.5	–	–
COc1cc(C2/C(=C\c3ccc(OCc4ccccc4)c(OCc4ccccc4)c3)C(=O)c3cccn32)ccc1OCc1ccccc1 (centres undefined)	> 250	30.7	–	–	4.2	0	–	–	–	92.8	–	–
COc1cc(C2/C(=C\c3cc(OC)c(OC)c(OC)c3)C(=O)c3cccn32)ccc1O (centres undefined)	> 250	32.6	Not Active	Not Active	23.6	–	–	–	–	67.1	–	–
O=C1/C(=C/c2ccc(O)c(O)c2)C(c2ccccc2)n2cccc21 (centres undefined)	12.6	65.6	Active	Active	28.7	0	–	2.2	5.65	57	–	Stable
COc1cc(/C=C/C(=O)CC(=O)/C=C/c2ccc(O)c(OC)c2)ccc1O [CURCUMIN]	19.2	60.4	Active	Active	–	83	–	–	–	–	–	–
COc1ccc(C2/C(=C\c3ccc(O)c(O)c3)C(=O)c3cccn32)cc1O (centres undefined)	12.8	57.5	Active	Active	24.9	0	11.9	70.5	4.15	51.3	–	–
Cc1c(C)c2c(c(C)c1O)CCC(C)(C(=O)O)O2 (centres undefined) [TROLOX]	18.2	–	–	–	–	–	–	–	–	–	–	–
COc1cc(C2/C(=C\c3cc(OC)c(O)c(OC)c3)C(=O)c3cccn32)ccc1O (centres undefined)	246	35.3	Not Active	Not Active	30.1	0	–	–	–	70.4	–	–
